Source: ChEMBL document CHEMBL4011654, “Mitochondria-Targeted Lupane Triterpenoid Derivatives and Their Selective Apoptosis-Inducing Anticancer Mechanisms” (J Med Chem, 2017)
Calls of active or inactive are those of the source. The calls are words filed in the database; no cut-off is given here.

Assays:
K562 [1] = experiment: Induction of apoptosis in human K562 cells assessed as upregulation of cleaved PARP up to 4 uM after 48 hrs by Western blot analysis; assay type: functional, cell-based
K562 [2] = experiment: Induction of mitochondrial membrane depolarization in human K562 cells assessed as cells with mitochondrial membrane potential loss at 2 uM after 48 hrs by JC-1 staining based flow cytometric analysis (reference value: 1.89 to 2.23%); assay type: functional
K562 [3] = experiment: Induction of apoptosis in human K562 cells assessed as early apoptotic cells at 0.8 uM after 48 hrs by Annexin V-FITC/propidium iodide-staining based flow cytometric analysis (reference value: 0.92 to 1.45%); assay type: functional
In short: (§1)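 K562 seeded at 4 × 10^5 cells/well, 12 h, then exposed 48 h. Cells washed in ice-cold PBS, suspended in binding buffer, stained with annexin V-FITC and PI for 15 min at room temperature in the dark, and read by flow cytometry within 1 h. Cells counted as early/late apoptotic as % of total; n = 3.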

L02 = experiment: Cytotoxicity against human HL-7702 cells assessed as cell growth inhibition after 48 hrs by MTT assay; assay type: cell-based; conditions: L02, 48 h
In short: (§2)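 Adherent cells seeded at 5000/well, left 16−24 h, then exposed 48 h at 37 °C, 5% CO2 in RPMI with 10% FBS. Medium refreshed, MTT added for 4 h at 37 °C, medium removed, formazan dissolved in DMSO, OD570 read. IC50 taken as concentration inhibiting growth by 50%; triplicate.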

K562 [4] = experiment: Induction of mitochondrial membrane depolarization in human K562 cells assessed as cells with mitochondrial membrane potential loss at 4 uM after 48 hrs by JC-1 staining based flow cytometric analysis (reference value: 1.89 to 2.23%); assay type: functional
K562 [5] = experiment: Cytotoxicity against human K562 cells assessed as cell growth inhibition after 48 hrs by MTT assay; assay type: functional, cell-based; conditions: K562, 48 h
In short: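 Suspension cells seeded at 5000/well (HL-60 in IMDM, K562 in RPMI, both with 10% FBS) and treated. MTT then added for 4 h at 37 °C; plates centrifuged at 3000 rpm for 30 min, medium removed, DMSO added, OD570 read. IC50 taken as concentration giving 50% growth inhibition; triplicate.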

K562 [6] = experiment: Induction of ROS generation in human K562 cells at 0.5 uM after 48 hrs by DCFH-DA probe based flow cytometric analysis relative to control; assay type: functional
In short: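 K562 seeded at 4 × 10^5 cells/well, 12 h, then treated 48 h. Washed cells loaded with DCFH-DA in FBS-free medium at 37 °C for 30 min, rinsed, read by flow cytometry. ROSup was the positive control; mean ± SD, n = 3.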

K562 [7] = experiment: Induction of apoptosis in human K562 cells assessed as necrotic cells at 1.2 uM after 48 hrs by Annexin V-FITC/propidium iodide-staining based flow cytometric analysis (reference value: 0.13 to 0.27%); assay type: functional; in short: as §1
ECa-109 cell line = experiment: Cytotoxicity against human ECA109 cells assessed as cell growth inhibition after 48 hrs by MTT assay; assay type: functional, cell-based; conditions: ECa-109, 48 h; in short: as §2
K562 [8] = experiment: Induction of mitochondrial membrane depolarization in human K562 cells assessed as cell with intact mitochondrial membrane potential at 1 uM after 48 hrs by JC-1 staining based flow cytometric analysis (reference value: 97.63 to 97.67%); assay type: functional
In short: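 K562 seeded at 4 × 10^5 cells/well, after 12 h treated 48 h. Cells washed in ice-cold PBS, loaded with JC-1 ([…]) at 37 °C for 15 min, rinsed, and analysed by flow cytometry (% cells with red aggregates) and fluorescence microscopy (red aggregates vs green monomers).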

K562 [9] = experiment: Induction of apoptosis in human K562 cells assessed as early apoptotic cells at 0.4 uM after 48 hrs by Annexin V-FITC/propidium iodide-staining based flow cytometric analysis (reference value: 0.92 to 1.45%); assay type: functional; in short: as §1
K562 [10] = experiment: Antitumor activity against CM-Dil-labeled human K562 cells xenografted in wild-type zebrafish embryos assessed as reduction in cell migration at 1 to 2 ug/ml measured after 48 hrs by confocal microscopic analysis; assay type: functional, cell-based
In short: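 K562 cells labelled with CM-Dil, suspended in FBS-free medium at (1 × 107)/mL and microinjected into wild-type zebrafish embryos kept at 28 °C in embryonic medium. After 4 h, embryos with the same injection spot were pooled at 15−20 per well and exposed to compound; Taxol served as positive control. At 48 h, confocal imaging gave fluorescent area (migration) and fluorescence intensity (cell number); n = 15.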

With `C=C(C)[C@@H]1CC[C@]2(COC(=O)CCCC[P+](c3ccccc3)(c3ccccc3)c3ccccc3)CC[C@]3(C)[C@H](CC[C@@H]4[C@@]5(C)CC[C@H](O)C(C)(C)[C@@H]5CC[C@]43C)[C@@H]12.[Br-]` the Activity (K562 [1]) was “Active”, the Activity (K562 [2]) was 17.08% and the Activity (K562 [3]) was 12.51%. For the same compound, the IC50 (L02) was 6620 nM, the Activity (K562 [4]) was 61.4% and the IC50 (K562 [5]) was 570 nM. For the same compound, the Activity (K562 [6]) was 50%, the Activity (K562 [7]) was 4.41% and the IC50 (ECa-109 cell line) was 780 nM. The Activity (K562 [8]) was 93.08%, the Activity (K562 [9]) was 6.68% and the Activity (K562 [10]) was “Active”.
